Assay results reported in publication PMC6061379 (Clinical Drug Investigation, 2018).
Values joined by “and” are separate entries in the source; they are usually repeats but may differ in a detail not shown here. Identical values can stand only once. Like-named read-outs stand apart in the source and are kept apart here.

Assays:
serum urate (sUA) = assay: Serum urate; format: in vivo, human; conditions: verinurad 15 mg; all groups
How it was run: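 Single 15 mg dose. Serial serum sampled on Day −1 (baseline) and Day 1 at preset times up to 72 h post-dose. Urate measured enzymatically. Percent change from baseline time-matched to Day −1, with maximal and mean changes derived per renal-function group.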

sUA = conditions: doses as low as; cited from earlier work
URAT1 = conditions: read-out: half-maximal inhibitory constant in inhibiting URAT1; cited from earlier work
[1] = Urinary pharmacokinetics after single oral verinurad 15 mg; format: in vivo, human; conditions: for fe0–72 fraction of drug excreted in urine unchanged from time zero to 72 h, GM (95% CI): verinurad 15 mg single oral dose; for CLR0–72, GLSMR (90% CI) versus normal renal function group / Decrease in renal clearance (CLR0-72) versus normal renal function: verinurad 15 mg
How it was run: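 Single 15 mg dose given to males grouped by Cockcroft-Gault creatinine clearance. Total-catch urine collected at 6–12 h intervals to 72 h post-dose. Parent and metabolites quantified by validated LC-MS/MS, with the acyl-glucuronide hydrolysed by 2 M KOH and measured as total aglycone. Renal clearance and fraction excreted unchanged over 0–72 h. Ln-transformed parameters compared with the normal group by fixed-effects model; geometric mean ratios with 90% CI.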

[2] = humans, cited from earlier work
urinary uric acid = assay: Urinary uric acid pharmacodynamics after verinurad 15 mg; format: in vivo, human; conditions: for AeUR,0–24 h amount of urinary uric acid recovered in urine, mean (SD) / FEUA,0–24 h fractional excretion of uric acid, mean (SD) / ReUR,0–24 h rate of urinary uric acid excretion, mean (SD): following verinurad 15 mg
How it was run: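 Total-catch urine collected at 6–12 h intervals to 72 h after a single 15 mg dose, with a Day −1 baseline. Urate and creatinine in serum and urine measured by enzymatic method.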

Plasma protein binding = format: in vitro ADME; conditions: human
Safety assessments = format: in vivo, human; conditions: for Number of adverse events / Subjects with adverse events, n (%): treatment-emergent; for Number of adverse events / Subjects with adverse events, n (%) / Number of adverse events of mild severity / Number of adverse events of moderate severity / Severe/life-threatening adverse events / Subjects with adverse events of mild severity, n (%) / Subjects with adverse events of moderate severity, n (%): verinurad 15 mg
How it was run: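 Males with normal or impaired renal function were housed in the study centre from Day −2 until final procedures after a single 15 mg dose. Assessments covered adverse events (MedDRA v17.0), clinical laboratory tests, vital signs, ECGs and physical examinations. Clinically relevant laboratory abnormalities were graded for severity by the investigator using Rheumatology Common Toxicity Criteria v2.0.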

[3] = format: in vivo, human; conditions: for AUC0–∞, GLSMR (90% CI) versus normal renal function group / Cmax, GLSMR (90% CI) versus normal renal function group: plasma; for AUC0–∞, GLSMR (90% CI) versus normal renal function group / Cmax, GLSMR (90% CI) versus normal renal function group / CL/F, GLSMR (90% CI) versus normal renal function group / Increase in AUC0–∞ compared to subjects with normal renal function / Increase in Cmax compared to subjects with normal renal function: verinurad 15 mg; for CL/F total body clearance, GM (95% CI): verinurad 15 mg single oral dose, fasted
How it was run: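 Males aged 18–85 y with sUA 4.5–10 mg/dl, grouped by Cockcroft-Gault eCrCl (normal ≥90, mild 60–<90, moderate 30–<60, severe 15–<30 ml/min). Normal group matched for age and BMI. Single 15 mg dose. Serial blood sampled up to 72 h post-dose; plasma acidified. Parent and metabolites measured by validated LC-MS/MS. Non-compartmental parameters, ln-transformed, fixed-effects model, geometric mean ratios with 90% CI versus normal.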

[4] = moderate renal impairment (N = 7)
[5] = severe renal impairment (N = 7)
[6] = moderate renal impairment (N = 8)
[7] = verinurad 15 mg single dose, all groups

CC(C)(Sc1ccncc1-c1ccc(C#N)c2ccccc12)C(=O)O [Verinurad]
Time post-dose at which maximal percent change in sUA occurred (serum urate (sUA)): approximately 12 h
Lowest dose providing sUA lowering in humans (sUA): 2.5 mg
IC50 (URAT1): 0.036 µM
fe0–72 fraction of drug excreted in urine unchanged from time zero to 72 h, GM (95% CI) [1, 4]: 1.05 (0.561–1.96) %
fe0–72 fraction of drug excreted in urine unchanged from time zero to 72 h, GM (95% CI) ([1]; normal renal function (N = 8)): 0.814 (0.508–1.31) %
fe0–72 fraction of drug excreted in urine unchanged from time zero to 72 h, GM (95% CI) [1, 5]: 0.362 (0.202–0.647) %
CLR0–72, GLSMR (90% CI) versus normal renal function group ([1]; mild renal impairment): 95.4% (60.6–150)
Decrease in renal clearance (CLR0-72) versus normal renal function ([1]; mild renal impairment): 5% and 4.6%
CLR0–72, GLSMR (90% CI) versus normal renal function group ([1]; moderate renal impairment): 58.3% (30.2–113)
Decrease in renal clearance (CLR0-72) versus normal renal function ([1]; moderate renal impairment): 42%
CLR0–72, GLSMR (90% CI) versus normal renal function group ([1]; severe renal impairment): 21.2% (13.6–32.8)
Decrease in renal clearance (CLR0-72) versus normal renal function ([1]; severe renal impairment): 79%
Parent drug excreted unchanged in urine ([2]; ref 21): about 2%
Parent drug excreted unchanged in urine ([2]; ref 26): about 2%
AeUR,0–24 h amount of urinary uric acid recovered in urine, mean (SD) (urinary uric acid; mild renal impairment (N = 8)): 880 (225) mg
FEUA,0–24 h fractional excretion of uric acid, mean (SD) (urinary uric acid; mild renal impairment (N = 8)): 16.2 (5.68) %
ReUR,0–24 h rate of urinary uric acid excretion, mean (SD) (urinary uric acid; mild renal impairment (N = 8)): 36.6 (9.39) mg/h
AeUR,0–24 h amount of urinary uric acid recovered in urine, mean (SD) (urinary uric acid; [4]): 707 (334) mg
FEUA,0–24 h fractional excretion of uric acid, mean (SD) (urinary uric acid; [4]): 13.0 (7.48) %
ReUR,0–24 h rate of urinary uric acid excretion, mean (SD) (urinary uric acid; [4]): 29.3 (13.8) mg/h
AeUR,0–24 h amount of urinary uric acid recovered in urine, mean (SD) (urinary uric acid; normal renal function (N = 8)): 969 (299) mg
FEUA,0–24 h fractional excretion of uric acid, mean (SD) (urinary uric acid; normal renal function (N = 8)): 13.8 (6.24) %
ReUR,0–24 h rate of urinary uric acid excretion, mean (SD) (urinary uric acid; normal renal function (N = 8)): 40.1 (12.1) mg/h
AeUR,0–24 h amount of urinary uric acid recovered in urine, mean (SD) (urinary uric acid; [5]): 393 (144) mg
FEUA,0–24 h fractional excretion of uric acid, mean (SD) (urinary uric acid; [5]): 12.7 (6.43) %
ReUR,0–24 h rate of urinary uric acid excretion, mean (SD) (urinary uric acid; [5]): 16.3 (6.02) mg/h
Time post-dose by which ReUR returned to baseline (urinary uric acid; verinurad 15 mg): ≤ 12 h
fraction unbound (Plasma protein binding): 0.013 to 0.024
Subjects with TEAE possibly related to verinurad (Safety assessments; control group, oropharyngeal pain and rhinorrhea): One subject
Number of adverse events (Safety assessments; mild renal impairment (N = 8)): 3
Subjects with adverse events, n (%) (Safety assessments; mild renal impairment (N = 8)): 3 (37.5%)
Number of adverse events (Safety assessments; [6]): 2
Subjects with adverse events, n (%) (Safety assessments; [6]): 1 (12.5%)
Number of adverse events (Safety assessments; normal renal function (N = 8)): 5
Subjects with adverse events, n (%) (Safety assessments; normal renal function (N = 8)): 1 (12.5%)
Number of adverse events (Safety assessments; [5]): 2
Subjects with adverse events, n (%) (Safety assessments; [5]): 2 (28.6%)
Adverse event-related withdrawals (Safety assessments; [7]): no AE-related withdrawals
Changes in laboratory values or vital signs (Safety assessments; [7]): No clinically meaningful changes
Serious adverse events (Safety assessments; [7]): no serious AEs
Tolerability (Safety assessments; [7]): well tolerated
Number of adverse events of mild severity (Safety assessments; mild renal impairment (N = 8)): 2
Number of adverse events of moderate severity (Safety assessments; mild renal impairment (N = 8)): 1
Severe/life-threatening adverse events (Safety assessments; mild renal impairment (N = 8)): 0
Subjects with adverse events of mild severity, n (%) (Safety assessments; mild renal impairment (N = 8)): 2 (25.0%)
Subjects with adverse events of moderate severity, n (%) (Safety assessments; mild renal impairment (N = 8)): 1 (12.5%)
Number of adverse events of mild severity (Safety assessments; [6]): 1
Number of adverse events of moderate severity (Safety assessments; [6]): 1
Severe/life-threatening adverse events (Safety assessments; [6]): 0
Subjects with adverse events of mild severity, n (%) (Safety assessments; [6]): 1 (12.5%)
Subjects with adverse events of moderate severity, n (%) (Safety assessments; [6]): 1 (12.5%)
Number of adverse events of mild severity (Safety assessments; normal renal function (N = 8)): 4
Number of adverse events of moderate severity (Safety assessments; normal renal function (N = 8)): 1
Severe/life-threatening adverse events (Safety assessments; normal renal function (N = 8)): 0
Subjects with adverse events of mild severity, n (%) (Safety assessments; normal renal function (N = 8)): 1 (12.5%)
Subjects with adverse events of moderate severity, n (%) (Safety assessments; normal renal function (N = 8)): 1 (12.5%)
Number of adverse events of mild severity (Safety assessments; [5]): 1
Number of adverse events of moderate severity (Safety assessments; [5]): 1
Severe/life-threatening adverse events (Safety assessments; [5]): 0
Subjects with adverse events of mild severity, n (%) (Safety assessments; [5]): 1 (14.3%)
Subjects with adverse events of moderate severity, n (%) (Safety assessments; [5]): 1 (14.3%)
AUC0–∞, GLSMR (90% CI) versus normal renal function group ([3]; mild renal impairment): 124% (88.8–173)
Cmax, GLSMR (90% CI) versus normal renal function group ([3]; mild renal impairment): 153% (115–203)
AUC0–∞, GLSMR (90% CI) versus normal renal function group ([3]; moderate renal impairment): 248% (168–366)
Cmax, GLSMR (90% CI) versus normal renal function group ([3]; moderate renal impairment): 173% (131–230)
AUC0–∞, GLSMR (90% CI) versus normal renal function group ([3]; severe renal impairment): 230% (146–363)
Cmax, GLSMR (90% CI) versus normal renal function group ([3]; severe renal impairment): 228% (155–336)
CL/F total body clearance, GM (95% CI) ([3]; mild renal impairment (N = 8)): 74.8 (53.7–104) L/h
CL/F total body clearance, GM (95% CI) [3, 4]: 37.3 (23.7–58.9) L/h
CL/F total body clearance, GM (95% CI) ([3]; normal renal function (N = 8)): 92.6 (68.7–125) L/h
CL/F total body clearance, GM (95% CI) [3, 5]: 40.3 (22.6–71.7) L/h
CL/F, GLSMR (90% CI) versus normal renal function group ([3]; mild renal impairment): 80.8% (57.9–113)
Increase in AUC0–∞ compared to subjects with normal renal function ([3]; mild renal impairment): 24%
Increase in Cmax compared to subjects with normal renal function ([3]; mild renal impairment): 53%
CL/F, GLSMR (90% CI) versus normal renal function group ([3]; moderate renal impairment): 40.3% (27.3–59.5)
Increase in AUC0–∞ compared to subjects with normal renal function ([3]; moderate renal impairment): 148%
Increase in Cmax compared to subjects with normal renal function ([3]; moderate renal impairment): 73%
CL/F, GLSMR (90% CI) versus normal renal function group ([3]; severe renal impairment): 43.5% (27.5–68.7)
Increase in AUC0–∞ compared to subjects with normal renal function ([3]; severe renal impairment): 130%
Increase in Cmax compared to subjects with normal renal function ([3]; severe renal impairment): 128%
